The campaign covered roughly 2,400 compounds. Fewer than 10 were called active. The list is a sample of the results. A number with no mark means an inactive call.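 Rule for the calls: active = activation of at least 50%; inactive = the rest.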
What follows are compounds tested against G-protein coupled receptor 183 (Homo sapiens) (UniProt P32249) (assay: EBI2 agonist activity of antagonist hits, confirmation, counter-screen for EBI2 antagonist project, cell-based, single concentration, agonist mode, luminescence (AID 652000)). Conditions: EBI2-expressing cells, 60 min, at 5 µM, stronger effect = higher value, 0% vehicle, 100% 7α,25-dihydroxycholesterol control.
Sequence of G-protein coupled receptor 183 (Homo sapiens) (P32249 whole entry, looked up): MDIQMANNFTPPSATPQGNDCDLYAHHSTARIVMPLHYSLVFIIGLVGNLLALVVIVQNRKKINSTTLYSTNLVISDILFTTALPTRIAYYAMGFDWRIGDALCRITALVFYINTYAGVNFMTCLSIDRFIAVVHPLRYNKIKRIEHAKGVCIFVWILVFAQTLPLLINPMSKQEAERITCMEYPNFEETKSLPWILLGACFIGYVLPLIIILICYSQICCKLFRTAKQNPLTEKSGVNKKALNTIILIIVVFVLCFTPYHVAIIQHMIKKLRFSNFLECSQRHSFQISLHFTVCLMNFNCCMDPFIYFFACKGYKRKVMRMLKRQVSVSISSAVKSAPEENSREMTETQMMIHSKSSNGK
In short: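 System: beta-arrestin reporter cell line; reagent: test wells without oxysterol; dosing: one dose from 10 mM stock, 2.5 nL; times: 37°C overnight seeding and 60-min compound, 25°C dark 60-min detection; signal: luminescence after adding detection reagent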
`O=C(NCc1ccc(Cl)cc1)C1CCN(S(=O)(=O)c2cccs2)CC1` showed an activation of 0.21%. With `O=C(CCNS(=O)(=O)c1ccccc1)NCCSc1ccc(Br)cc1` the activation was -1.84%. For `Cc1ccc(O/C=C2\OC(=O)c3ccccc32)cc1`, the activation was -0.84%. Work on `O=C(COc1ccc2ccccc2c1)N1CCN(C(=O)c2cccs2)CC1` yielded an activation of 0.16%. `COc1ccc(/C=C/C(=O)c2ccc(OC)cc2O)cc1` was tested, and the activation was -0.61%. `Fc1ccc(N2CCN(Cc3cnc(Oc4ccc(Br)cc4)s3)CC2)cc1` showed an activation of 1.8%. Compound `CCOC(=O)N1CCN(C(=O)COc2ccc(Cl)cc2C)CC1` has an activation of 0.57%. `CN(Cc1ccc(F)cc1)C(=O)COc1ccc2ccccc2c1` gave an activation of 0.62%. With `Cc1ccc(S(=O)(=O)N2CCN(C(=O)CSc3cc(C)ccc3C)CC2)c(C)c1` the activation was 1.03%. In the case of `Cc1ccc2oc(=O)c3cnn(CC(=O)N(Cc4ccco4)C4CCCCC4)c3c2c1`, the activation is reported as -0.75%. `Cc1cc(C)cc(Oc2nc3c(C)cccn3c(=O)c2/C=C(\C#N)C(=O)NC2CCS(=O)(=O)C2)c1` (stereo unspecified) was tested, and the activation was -1.11%. `Cc1cc(Cl)c2oc(C(=O)N3CCC(O)(c4ccccc4)CC3)c(C)c2c1` was tested, and the activation was -0.43%. `COc1ccc(CNC(=O)CN(c2ccc(OC)c(Cl)c2)S(=O)(=O)c2ccc(C)cc2)cc1` was tested, and the activation was -1.61%. For `Cc1ccc(N2CC(C(=O)Nc3ccc(S(=O)(=O)N4CCCC4)cc3)CC2=O)cc1C` (stereo unspecified), the activation was 1.21%. `O=C(C(c1ccccc1)c1ccccc1)N1CCN(CC(O)COc2ccccc2)CC1` (stereo unspecified) gave an activation of -0.02%. With `O=C(CC(c1ccccc1)c1ccccc1)NCC(O)c1ccc([N+](=O)[O-])cc1` (stereo unspecified) the activation was -0.61%. Work on `Cc1ccc(S(=O)(=O)N2CCN(CC(=O)N/N=C/c3ccc(Br)s3)CC2)cc1` yielded an activation of 0.71%. Compound `N#CC(=C1CCCC1)c1nc(-c2ccc(Cl)cc2)cs1` has an activation of -0.93%. `Cc1cc(OCC(=O)N2CCN(c3ncccn3)CC2)ccc1Cl` showed an activation of 1.39%. With `O=C(/C=C/c1ccc(Cl)cc1)N1CCN(c2ccccc2[N+](=O)[O-])CC1` the activation was 1.03%. For `O=C(Nc1ncc2c(n1)CC(c1ccco1)CC2=O)c1ccc(Cl)cc1` (stereo unspecified), the activation was 1.34%. Work on `CCOc1ccc(CCN2C(=S)N([C@@H](CC(C)C)CN3CCC[C@@H]3CN3C(=S)NC[C@@H]3Cc3ccc(O)cc3)C[C@@H]2Cc2ccc(O)cc2)cc1` yielded an activation of -0.93%. Work on `COc1ccc(OCC(=O)N2CCN(C(=O)COc3ccccc3)CC2)cc1` yielded an activation of -0.25%. Work on `O=C(NNC(=O)c1ccc2ccccc2c1)c1ccc(Cl)cc1` yielded an activation of 0.21%. With `COc1cccc(-c2cc(C(=O)N3CCN(c4ccccc4OC)CC3)no2)c1` the activation was -0.66%. In the case of `COc1ccc(-c2cc(C3CCN(c4ncccc4[N+](=O)[O-])CC3)[nH]n2)cc1`, the activation is reported as -0.52%. In the case of `FC(F)(F)Oc1ccccc1C(c1nnnn1C1CCCCC1)N1CCN(C/C=C/c2ccccc2)CC1` (stereo unspecified), the activation is reported as 2.25%. Compound `Cc1ccc(OCC(=O)N2CCN(C(=O)c3cccnc3)CC2)cc1` has an activation of 0.16%. `CC1CCc2sc3nc(N4CCN(CCO)CC4)n4ncnc4c3c2C1` (stereo unspecified) showed an activation of 1.12%. `Cc1nc2ccc(C(=O)N3CCN(c4ccccc4)CC3)cc2s1` showed an activation of -1.39%. `Cc1cs/c(=N\N=C\c2ccc(O)cc2)n1Cc1ccco1` gave an activation of -0.2%. `CCOc1ccc(CN(Cc2ccco2)S(=O)(=O)c2ccc(-n3cnnn3)c(OC)c2)cc1` was tested, and the activation was 0.3%. `Fc1ccccc1/C=N/Nc1cc(N2CCCCC2)ncn1` showed an activation of -1.29%. Work on `CC(C)Cn1c(N2CCN(C(=O)/C=C/c3ccccc3)CC2)nc2ccccc21` yielded an activation of -1.2%. `COc1cccc(NC(=O)Cn2c3ccccc3c3nc4n(c(=O)c32)CCS4)c1` gave an activation of -1.89%. `Cc1ccc(OCCNC(=O)CCNS(=O)(=O)c2ccc(Br)cc2)cc1` was tested, and the activation was -0.93%. For `CCN(CC(=O)NCc1cccs1)C(=O)/C=C/c1ccc(C)cc1`, the activation was 0.57%. `Cc1cccc(N2CCN(C(=O)c3cc4c(=O)[nH]c5ccccc5c4n3C)CC2)c1C` gave an activation of 2.57%. `O=C(COc1ccc2c(c1)CCC2)N1CCN(c2ccc(F)cc2)CC1` gave an activation of -1.43%. For `O=C(COc1ccc(Cl)cc1)N1CCN(c2cccc(C(F)(F)F)c2)CC1`, the activation was 1.62%. `Cc1nc(-c2ccccc2)sc1C(=O)/C=C/c1ccccc1` was tested, and the activation was 1.39%. For `N#Cc1ccc(C(c2nnnn2CCc2ccccc2)N2CCCCCC2)cc1` (stereo unspecified), the activation was 0.07%. With `COc1ccccc1N1CCN(C(=O)c2cc(=O)c3cc(C)ccc3o2)CC1` the activation was 0.39%. `O=C(c1cc2cc(F)ccc2[nH]1)N1CCN(c2ccc(F)cc2)CC1` showed an activation of 1.94%. `COc1ccc(NC(=O)N2CCC(Cc3ccccc3)CC2)cc1` showed an activation of -0.34%. With `Cc1ccc(-c2nn(-c3ccccc3)cc2/C=C/C(=O)Nc2cccc(S(N)(=O)=O)c2)cc1` the activation was 1.07%. `Cc1cccc(NC(=O)CN2CCN(C(=O)C3CCN(C(=O)/C=C/c4ccccc4)CC3)CC2)c1C` showed an activation of -0.88%. `Cc1ccc2oc(=O)c3cnn(CC(=O)N4CCCCCC4)c3c2c1` gave an activation of -0.61%. Compound `CC(=O)c1nn(-c2ccc(C)cc2)cc1C(=O)c1cccc(Br)c1` has an activation of 1.07%. With `COc1ccc([C@H]2CC(=O)C=C(c3ccc(C)cc3)C2)cc1` the activation was 1.12%. `CCOc1ccc(C(C)=O)cc1COC(=O)c1cnc(Cl)c(Cl)c1` was tested, and the activation was -0.57%. `O=C(c1cc2ccccc2s1)N1CCN(c2ccccn2)CC1` was tested, and the activation was -1.48%. For `CCC1Nc2ncnc(N3CCN(c4ccccc4)CC3)c2N(Cc2ccc(Cl)cc2)C1=O` (stereo unspecified), the activation was -4.52%. `CC1(Cc2ccccc2C#N)C(=O)Nc2ccc(-c3ccc4[nH]ccc4c3)cc21` (stereo unspecified) showed an activation of -0.66%. In the case of `O=C(c1cc2ccccc2o1)N1CCN(S(=O)(=O)c2ccc(Cl)s2)CC1`, the activation is reported as 0.16%. `COc1ccc(Nc2cc(Sc3ccc(OC)cc3)ncn2)cc1` gave an activation of -0.07%.
